Test results: ChEMBL document CHEMBL1125455, “Novel anthraquinone inhibitors of human leukocyte elastase and cathepsin G” (J Med Chem, 1992)
Activity calls are given as the source filed them. No cut-off for these calls is given here.

Assays:
Cathepsin G [1] = molecular target: T1, Cathepsin G (Homo sapiens, UniProt P08311); test: Compound was tested for the enzyme inhibitory activity against Cathepsin G (CatG); NI = no inhibition
T1 sequence (P08311 whole entry): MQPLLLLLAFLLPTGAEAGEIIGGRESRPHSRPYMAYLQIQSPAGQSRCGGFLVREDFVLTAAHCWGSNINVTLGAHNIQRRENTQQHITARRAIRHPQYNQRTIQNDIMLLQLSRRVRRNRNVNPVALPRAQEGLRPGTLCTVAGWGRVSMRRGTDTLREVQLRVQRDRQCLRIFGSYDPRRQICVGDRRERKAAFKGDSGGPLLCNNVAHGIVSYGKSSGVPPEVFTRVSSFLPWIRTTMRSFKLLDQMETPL

Neutrophil elastase [2] = molecular target: T2, Neutrophil elastase (Homo sapiens, UniProt P08246); test: Compound was tested for the enzyme inhibitory activity against Human Leukocyte Elastase (HLE); NI = no inhibition
T2 sequence (P08246 whole entry): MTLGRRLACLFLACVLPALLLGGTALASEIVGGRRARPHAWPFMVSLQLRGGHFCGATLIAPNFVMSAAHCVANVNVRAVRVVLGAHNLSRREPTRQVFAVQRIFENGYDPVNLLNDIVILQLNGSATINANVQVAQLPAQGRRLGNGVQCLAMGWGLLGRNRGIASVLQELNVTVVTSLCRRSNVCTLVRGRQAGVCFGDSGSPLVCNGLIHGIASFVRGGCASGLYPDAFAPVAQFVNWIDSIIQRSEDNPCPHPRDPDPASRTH

Neutrophil elastase [3] = molecular target: T2, Neutrophil elastase; test: In vitro inhibition of human leukocyte elastase.
[4] = molecular target: T3, Cathepsin G (Homo sapiens) (UniProt P08311); test: Inhibitory activity against Cathepsin G (CatG) at 62 uM concentration
T3 sequence (whole entry): T1 sequence (P08311 whole entry)

[5] = molecular target: Chymotrypsinogen A (Bos taurus) (UniProt P00766); test: Inhibitory activity against Chymotrypsinogen at 62 uM concentration; NI = no inhibition; settings: Sus scrofa
[6] = molecular target: T4, Chymotrypsin-like elastase family member 2A (Sus scrofa) (UniProt P08419); test: Inhibitory activity against Porcine Pancreatic Elastase (PPE) at 62 uM concentration
T4 sequence (whole entry): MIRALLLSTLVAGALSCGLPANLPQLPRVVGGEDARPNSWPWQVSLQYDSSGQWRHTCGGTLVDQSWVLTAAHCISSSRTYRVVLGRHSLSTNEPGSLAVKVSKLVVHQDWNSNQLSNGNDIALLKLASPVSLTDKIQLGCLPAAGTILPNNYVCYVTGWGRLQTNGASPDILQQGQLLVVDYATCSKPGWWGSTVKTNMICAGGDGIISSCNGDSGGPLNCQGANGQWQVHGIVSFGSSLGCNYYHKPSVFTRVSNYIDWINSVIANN

[7] = molecular target: T5, Neutrophil elastase (Homo sapiens) (UniProt P08246); test: Inhibitory activity against Human Leukocyte Elastase (HLE) at 62 uM concentration
T5 sequence (whole entry): T2 sequence (P08246 whole entry)

Neutrophil elastase [8] = molecular target: T2, Neutrophil elastase; test: HLE-inhibitor (Human Leukocyte Elastase) dissociation constant determined by using Dixon Plot
[9] = molecular target: T3, Cathepsin G (Homo sapiens); test: Inhibitory activity against Cathepsin G (CatG) at 70 uM concentration
[10] = molecular target: Chymotrypsinogen A (Bos taurus) (UniProt P00766); test: Inhibitory activity against Chymotrypsinogen at 70 uM concentration; NI = no inhibition; settings: Sus scrofa
[11] = molecular target: T4, Chymotrypsin-like elastase family member 2A (Sus scrofa); test: Inhibitory activity against Porcine Pancreatic Elastase (PPE) at 70 uM concentration; NI = no inhibition
[12] = molecular target: T5, Neutrophil elastase (Homo sapiens); test: Inhibitory activity against Human Leukocyte Elastase (HLE) at 70 uM concentration; NI = no inhibition
[13] = molecular target: T3, Cathepsin G (Homo sapiens); test: Inhibitory activity against Cathepsin G (CatG) at 63 uM concentration
Summary of the method: (§1)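 Percent inhibition of enzyme activity at a single inhibitor concentration. Assays run at 25 °C in 0.1 M HEPES, 0.5 M NaCl, pH 7.5, with 9-11% DMSO. The method otherwise follows an earlier report.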

[14] = molecular target: Chymotrypsinogen A (Bos taurus) (UniProt P00766); test: Inhibitory activity against Chymotrypsinogen at 63 uM concentration; summary of the method: as §1
[15] = molecular target: T4, Chymotrypsin-like elastase family member 2A (Sus scrofa); test: Inhibitory activity against Porcine Pancreatic Elastase (PPE) at 63 uM concentration; summary of the method: as §1
[16] = molecular target: T5, Neutrophil elastase (Homo sapiens); test: Inhibitory activity against Human Leukocyte Elastase (HLE) at 63 uM concentration; summary of the method: as §1
Cathepsin G [17] = molecular target: T1, Cathepsin G; test: Inhibition of Cathepsin G (CatG)
[18] = molecular target: T3, Cathepsin G (Homo sapiens); test: Inhibitory activity against Cathepsin G (CatG) at 86 uM concentration
[19] = molecular target: T5, Neutrophil elastase (Homo sapiens); test: Inhibitory activity against Human Leukocyte Elastase (HLE) at 86 uM concentration; NI = no inhibition
[20] = molecular target: T4, Chymotrypsin-like elastase family member 2A (Sus scrofa); test: Inhibitory activity against Porcine Pancreatic Elastase (PPE) at 86 uM concentration; NI = no inhibition
Neutrophil elastase [21] = molecular target: T2, Neutrophil elastase; test: Compound was tested for the enzyme inhibitory activity against Human Leukocyte Elastase (HLE)
[22] = molecular target: T3, Cathepsin G (Homo sapiens); test: Inhibitory activity against Cathepsin G (CatG) at 61 uM concentration; NI = no inhibition
[23] = molecular target: Chymotrypsinogen A (Bos taurus) (UniProt P00766); test: Inhibitory activity against Chymotrypsinogen at 61 uM concentration
[24] = molecular target: T4, Chymotrypsin-like elastase family member 2A (Sus scrofa); test: Inhibitory activity against Porcine Pancreatic Elastase (PPE) at 61 uM concentration; NI = no inhibition
[25] = molecular target: T5, Neutrophil elastase (Homo sapiens); test: Inhibitory activity against Human Leukocyte Elastase (HLE) at 61 uM concentration
[26] = molecular target: T4, Chymotrypsin-like elastase family member 2A (Sus scrofa); test: Inhibitory activity against Porcine Pancreatic Elastase (PPE) at 59 uM concentration; NI = no inhibition
[27] = molecular target: T5, Neutrophil elastase (Homo sapiens); test: Inhibitory activity against Human Leukocyte Elastase (HLE) at 59 uM concentration
[28] = molecular target: T3, Cathepsin G (Homo sapiens); test: Inhibitory activity against Cathepsin G (CatG) at 62 uM concentration; NI = no inhibition
[29] = molecular target: Chymotrypsinogen A (Bos taurus) (UniProt P00766); test: Inhibitory activity against Chymotrypsinogen at 62 uM concentration; settings: Sus scrofa
Neutrophil elastase [30] = molecular target: T2, Neutrophil elastase; test: Compound was tested for the enzyme inhibitory activity against Human Leukocyte Elastase (HLE) at 62 uM concentration

With `COc1cccc2c1C(=O)c1c(ccc(CC3CO3)c1O)C2=O` (stereo unspecified) the IC50 (Cathepsin G [1]) was “Not Active” and the IC50 (Neutrophil elastase [2]) was “Not Active”.
Work on `CC(C)Cc1ccc2c(c1O)C(=O)c1c(O)cccc1C2=O` yielded an IC50 (Neutrophil elastase [3]) of 8 µM.
`CCCc1ccc2c(c1O)C(=O)c1c(O)cccc1C2=O` was tested, and the IC50 (Neutrophil elastase [3]) was 4.2 µM.
In the case of `O=C1c2cc(O)cc(O)c2C(=O)c2c(O)cc(CO)cc21`, the inhibition [4] is reported as 22%, the inhibition [5] is reported as “inactive” and the inhibition [6] is reported as 4%. It also gave an inhibition [7] of 26%.
`CCCCCCc1ccc2c(c1OC(=O)OCCCC)C(=O)c1c(OC(=O)OCCCC)cccc1C2=O` gave an IC50 (Neutrophil elastase [3]) of 2.1 µM and a Ki (Neutrophil elastase [8]) of 0.43 µM.
With `CC(=O)Oc1cccc2c1C(=O)c1c(OC(C)=O)cc(C(=O)O)cc1C2=O` the inhibition [9] was 5%, the inhibition [10] was “inactive” and the inhibition [11] was “inactive”. For the same compound, the inhibition [12] was “inactive”.
`O=C1c2cccc(O)c2C(=O)c2c(O)cc(CO)cc21` showed an inhibition [13] of 3%, an inhibition [14] of 13% and an inhibition [15] of 18%. For the same compound, the inhibition [16] was 21%.
For `CCCc1ccc2c(c1O)C(=O)c1c(OC)cccc1C2=O`, the IC50 (Cathepsin G [17]) was > 60 µM and the IC50 (Neutrophil elastase [3]) was 8.7 µM.
In the case of `CCCCOC(=O)Oc1cccc2c1C(=O)c1c(OC(=O)OCCCC)cccc1C2=O`, the IC50 (Neutrophil elastase [3]) is reported as 12 µM and the Ki (Neutrophil elastase [8]) is reported as 7.5 µM.
With `O=C(O)c1cc(O)c2c(c1)C(=O)c1cccc(O)c1C2=O` the inhibition [18] was 22%, the inhibition [19] was “inactive” and the inhibition [20] was “inactive”.
`COc1cccc2c1C(=O)c1c(ccc(CC(C)C)c1OC(C)=O)C2=O` was tested, and the IC50 (Cathepsin G [1]) was “No inhibition”.
`O=C1c2cccc(O)c2C(=O)c2c1ccc(Cc1ccccc1)c2O` gave an IC50 (Neutrophil elastase [3]) of 13 µM.
In the case of `CCCCOC(=O)Oc1cc(C)cc2c1C(=O)c1c(OC(=O)OCCCC)cc(OCCC)cc1C2=O`, the Ki (Neutrophil elastase [8]) is reported as 0.15 µM and the IC50 (Neutrophil elastase [21]) is reported as 1.8 µM.
For `CCc1ccc2c(c1)C(=O)c1ccccc1C2=O`, the IC50 (Cathepsin G [1]) was “Not Active”.
`C=CCc1ccc2c(c1OC)C(=O)c1c(OC)cccc1C2=O` was tested, and the IC50 (Cathepsin G [17]) was > 60 µM and the IC50 (Neutrophil elastase [2]) was “Not Active”.
Work on `CCCCOC(=O)Oc1cc(C)cc2c1C(=O)c1c(OC(=O)OCCCC)cc(OC)cc1C2=O` yielded a Ki (Neutrophil elastase [8]) of 2.8 µM and an IC50 (Neutrophil elastase [21]) of 2.5 µM.
In the case of `CCCCOC(=O)Oc1cccc2c1C(=O)c1c(OC(=O)OCCCC)cc(C)cc1C2=O`, the IC50 (Neutrophil elastase [3]) is reported as 5.1 µM and the Ki (Neutrophil elastase [8]) is reported as 1.9 µM.
For `CC(=O)OCc1cc(OC(C)=O)c2c(c1)C(=O)c1cccc(OC(C)=O)c1C2=O`, the inhibition [22] was “inactive”, the inhibition [23] was 3% and the inhibition [24] was “inactive”. It also gave an inhibition [25] of 30%.
For `CC(=O)Oc1cccc2c1C(=O)c1c(OC(C)=O)cc(CBr)cc1C2=O`, the inhibition [26] was “inactive” and the inhibition [27] was 33%.
For `COc1cccc2c1C(=O)c1c(ccc(Cc3ccccc3)c1O)C2=O`, the IC50 (Cathepsin G [1]) was “No inhibition” and the IC50 (Neutrophil elastase [3]) was 6.7 µM.
`CC(=O)Oc1cc(OC(C)=O)c2c(c1)C(=O)c1cc(C)cc(OC(C)=O)c1C2=O` [EMODIN TRIACETATE] was tested, and the inhibition [28] was “inactive”, the inhibition [29] was 3% and the inhibition [6] was 22%. It also gave an IC50 (Neutrophil elastase [30]) of 13 µM and an inhibition [7] of 79%.
In the case of `CCCCCc1ccc2c(c1O)C(=O)c1c(OC)cccc1C2=O`, the IC50 (Cathepsin G [17]) is reported as > 60 µM and the IC50 (Neutrophil elastase [3]) is reported as 6.1 µM.
